From ChEMBL document CHEMBL1124299, “Synthesis and thromboxane A2 antagonist activity of N-benzyltrimetoquinol analogues” (J Med Chem, 1988)

Columns and labels:
Homo sapiens [1] = species: Homo sapiens; test: Inhibition of 0.5-0.7 uM of U-46,619 induced [14C]5-HT secretion; format: functional
Method in brief: (§1)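 Human platelet-rich plasma from medication-free volunteers. Dense-granule secretion measured as release of radioactivity from prelabeled platelets, induced by ADP or U46619. Inhibitors added 1 min before the inducer, which was used at the minimum concentration giving maximal aggregation. Values are IC50s.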

Homo sapiens [2] = species: Homo sapiens; test: Inhibition of 0.5-0.7 uM of U-46,619 induced human platelet aggregation; format: functional
Method in brief: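 Human platelet-rich plasma from donors medication-free for at least 10 days. Born turbidometric aggregation, with U46619 at the minimum concentration giving maximal aggregation. Inhibitor added 1 min before U46619. IC50 taken from the change in light-transmittance amplitude at 4 min.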

Rattus norvegicus [3] = species: Rattus norvegicus; test: Inhibition of U-46,619-induced contraction of Rat thoracic aorta in the presence of indomethacin; format: functional
Method in brief: (§2)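 Rat thoracic aortic strips equilibrated 1 h in Krebs-Henseleit solution containing 3 X 10^-6 M indomethacin; TMQ analogues tested at 100 µM against U46619-induced contraction. Cumulative U46619 concentration-response curves by the van Rossum method. U46619 EC50 read graphically from individual percent response vs log concentration plots and expressed as pD2. Significance level 5% versus control.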

Rattus norvegicus [4] = species: Rattus norvegicus; test: Inhibition of U-46,619-induced contraction of Rat thoracic aorta in the presence of indomethacin, at conc 100 uM; format: functional; method in brief: as §2
Rattus norvegicus [5] = species: Rattus norvegicus; test: Inhibition of U-46,619-induced contraction of Rat thoracic aorta expressed as pKB value of the compound; format: functional
Rattus norvegicus [6] = species: Rattus norvegicus; test: Inhibition of U-46,619-induced contraction of Rat thoracic aorta in the presence of indomethacin control); format: functional; method in brief: as §2
Rattus norvegicus [7] = species: Rattus norvegicus; test: Inhibition of U-46,619-induced contraction of Rat thoracic aorta in the presence of indomethacin, KB; format: functional
Rattus norvegicus [8] = species: Rattus norvegicus; test: Inhibition against U-46,619-induced contraction of Rat thoracic aorta was determined expressed as pA2; format: functional; conditions: read-out: pA2 (converted)
Rattus norvegicus [9] = species: Rattus norvegicus; test: Inhibition of U-46,619-induced contraction of Rat thoracic aorta in the presence of indomethacin(control); format: functional; method in brief: as §2
Rattus norvegicus [10] = species: Rattus norvegicus; test: Log of KB that is, inhibition of U-46,619-induced contraction of Rat thoracic aorta in the presence of indomethacin; format: functional
Homo sapiens [11] = species: Homo sapiens; test: Inhibition of 0.5-0.7 uM of ADP induced [14C]5-HT secretion; format: functional, organism-based; conditions: in the assay text read “1.5-1.9 uM” for “0.5-0.7 uM”; method in brief: as §1
Homo sapiens [12] = species: Homo sapiens; test: Inhibition of 1.5-1.9 uM of ADP-induced human platelet aggregation; format: functional
Method in brief: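 Platelet-rich plasma from human volunteers free of medication for at least 10 days. Turbidometric (Born) aggregation in a dual-channel aggregometer, with ADP at the minimum concentration giving maximal aggregation. Inhibitor added 1 min before ADP. IC50 derived from the change in light-transmittance amplitude at 6 min. Mean ± SEM of three preparations.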

Rattus norvegicus [13] = species: Rattus norvegicus; test: Inhibition of U-46,619-induced contraction of Rat thoracic aorta in the presence of indomethacin (control); format: functional; method in brief: as §2

Row | IC50 (Homo sapiens [1]) [µM] | IC50 (Homo sapiens [2]) [µM] | IC50 (Homo sapiens [11]) [µM] | IC50 (Homo sapiens [12]) [µM] | Compound | Kb (Rattus norvegicus [3]) [µM] | pD2 (Rattus norvegicus [4]) | pKB (Rattus norvegicus [5]) | pD2 (Rattus norvegicus [6]) | Kb (Rattus norvegicus [7]) [µM] | Kb (Rattus norvegicus [8]) [µM] | pD2 (Rattus norvegicus [9]) | pKB (Rattus norvegicus [10]) | pD2 (Rattus norvegicus [13])
1 | 0.75 | 0.77 |  |  | COc1cc(NCc2ccc3nc(N)nc(N)c3c2C)cc(OC)c1OC [TRIMETREXATE] | 4.26 | 6.78 | 5.37 |  |  |  |  |  | 
2 | 264 | 257 |  |  | COc1cc(CC2c3cc(O)c(O)cc3CCN2Cc2ccc(Cl)c(Cl)c2)cc(OC)c1OC (stereo not given) |  | 8.22 |  | 8.12 |  |  |  |  | 
3 | 40.4 | 55.9 |  |  | COc1cc(CC2c3cc(O)c(O)cc3CCN2Cc2ccc(C)cc2)cc(OC)c1OC (stereo not given) |  | 7.58 |  |  | 55 | 30.2 | 8.05 | 4.26 | 
4 | 269 | 296 | 289 | 359 | COc1cc(CC2c3cc(O)c(O)cc3CCN2Cc2ccc([N+](=O)[O-])cc2)cc(OC)c1OC (stereo not given) |  | 7.84 |  |  | 89.1 |  |  | 4.05 | 8.21
5 | 56.2 | 50.2 |  |  | COc1ccc(CN2CCc3cc(O)c(O)cc3C2Cc2cc(OC)c(OC)c(OC)c2)cc1 (stereo not given) |  | 7.64 |  |  | 69.2 |  |  | 4.16 | 8.07
6 | 66.4 | 67.4 | 54.1 | 67.5 | COc1cc(CC2c3cc(O)c(O)cc3CCN2Cc2ccccc2)cc(OC)c1OC (stereo not given) |  | 7.86 |  |  | 138 |  |  | 3.86 | 8.11
7 | 128 | 119 |  |  | COc1cc(CC2c3cc(O)c(O)cc3CCN2Cc2ccc(Cl)cc2)cc(OC)c1OC (stereo not given) |  | 8.09 |  |  |  |  |  |  | 8.1
8 | 27.1 | 27 | 29.1 | 40 | COc1cc(CC2c3cc(O)c(O)cc3CCN2Cc2ccc(N)cc2)cc(OC)c1OC (stereo not given) |  | 8.03 |  |  | 162 |  |  | 3.79 | 8.26
